# Test results as given in ChEMBL document CHEMBL1154087, “Novel orally active NPY Y5 receptor antagonists: Synthesis and structure-activity relationship of spiroindoline class compounds” (Bioorg Med Chem, 2009).
# Activity calls are given as the source filed them. No cut-off for these calls is given here.
# Key:
# Rattus norvegicus [1] = test: Suppression of Y5 agonist bovine pancreatic peptide-induced food intake in po dosed Sprague-Dawley rat assessed as minimum effective dose treated 1 hr before peptide administration measured after 2 hrs; assay type: functional
# Summary of the method: (§1)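 bPP (5 µg) given ICV to SD rats in 10 µL of 10 mM PBS containing 0.05% BSA. Compound suspended in 0.5% methylcellulose in distilled water and given orally (5 mL/kg) 1 h before bPP. Cumulative food intake recorded over 0–2 h; n = 7 or more. MED is the lowest dose with a statistically significant reduction versus vehicle (P < 0.05 or P < 0.01).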
# [2] = Ratio of drug level in brain to plasma in Sprague-Dawley rat at 3 mg/kg, iv after 10 mins; assay type: ADME, organism-based; parameters: dose 3 mg/kg, route intravenous
# Summary of the method: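 Rats (n = 2) dosed iv at 3 mpk. Brain and plasma concentrations taken 10 min after dosing, and brain penetration expressed as the brain/plasma ratio.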
# [3] = Cmax in Sprague-Dawley rat at 10 mg/kg, po and 3 mg/kg, iv; assay type: ADME, organism-based; details: in vivo
# Summary of the method: (§2)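 Sprague-Dawley rats (n = 2) given 3 mpk iv and 10 mpk po. Plasma sampled at 5 min, 1 h and 4 h after iv dosing and at 0.5 h, 1 h and 2 h after po dosing. F, CL_tot, AUC and other PK parameters calculated by the trapezoidal method.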
# [4] = Total clearance in Sprague-Dawley rat at 10 mg/kg, po and 3 mg/kg, iv; assay type: ADME, organism-based; details: in vivo; summary of the method: as §2
# [5] = AUC in Sprague-Dawley rat at 10 mg/kg, po and 3 mg/kg, iv; assay type: ADME, organism-based; details: plasma; summary of the method: as §2
# [6] = Tmax in Sprague-Dawley rat at 10 mg/kg, po and 3 mg/kg, iv; assay type: ADME, organism-based; details: in vivo; summary of the method: as §2
# [7] = molecular target: T1, Neuropeptide Y receptor type 5 (Homo sapiens, UniProt Q15761); test: Binding affinity to human neuropeptide Y5 receptor
# T1 sequence (Q15761 whole entry): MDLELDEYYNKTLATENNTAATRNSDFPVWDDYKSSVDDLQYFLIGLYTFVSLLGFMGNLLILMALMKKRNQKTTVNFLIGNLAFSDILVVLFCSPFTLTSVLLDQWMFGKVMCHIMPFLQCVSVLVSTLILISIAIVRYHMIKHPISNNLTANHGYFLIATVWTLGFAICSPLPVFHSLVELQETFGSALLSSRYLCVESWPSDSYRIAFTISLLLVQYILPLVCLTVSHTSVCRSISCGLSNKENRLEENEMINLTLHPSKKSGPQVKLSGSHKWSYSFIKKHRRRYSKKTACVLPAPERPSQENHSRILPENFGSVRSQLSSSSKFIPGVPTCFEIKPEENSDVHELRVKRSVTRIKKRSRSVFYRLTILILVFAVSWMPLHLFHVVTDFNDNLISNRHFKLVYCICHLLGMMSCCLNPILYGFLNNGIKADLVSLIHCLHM
# [8] = Oral bioavailability in Sprague-Dawley rat at 10 mg/kg; assay type: ADME, organism-based; details: in vivo; summary of the method: as §2
# [9] = Lipophilicity, calculated log D at pH 7.4
# Mus musculus [10] = test: Reduction in body weight in diet-induced obese C57BL/6J mouse at 100 mg/kg, po; assay type: functional, organism-based; parameters: dose 100 mg/kg
# Mus musculus [11] = organism: Mus musculus; test: Reduction in body weight in Y5 receptor knock-out diet-induced obese C57BL/6J mouse; assay type: functional, organism-based
# Rattus norvegicus [12] = test: Suppression of Y5 agonist bovine pancreatic peptide-induced food intake in Sprague-Dawley rat at 3 mg/kg, po treated 1 hr before peptide administration measured after 2 hrs; assay type: functional; summary of the method: as §1
# Mus musculus [13] = test: Reduction in body weight in diet-induced obese C57BL/6J mouse at 30 mg/kg, po after 13 days; assay type: functional, organism-based; parameters: dose 30 mg/kg
# Mus musculus [14] = test: Reduction in cumulative food intake in diet-induced obese C57BL/6J mouse at 30 mg/kg, po after 13 days relative to control; assay type: functional; parameters: scale not given: the % may be the effect or the level left
# Rattus norvegicus [15] = test: Suppression of Y5 agonist bovine pancreatic peptide-induced food intake in Sprague-Dawley rat at 1 mg/kg, po treated 1 hr before peptide administration measured after 2 hrs; assay type: functional; summary of the method: as §1
# Brain = test: Drug level in Sprague-Dawley rat brain at 10 mg/kg, po after 2 hrs; assay type: ADME, organism-based; parameters: dose 10 mg/kg, route oral; details: in vivo
# Summary of the method: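 SD rats dosed orally at 10 mg/kg. Brain concentration measured 2 h after dosing and expressed as nmol/g.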
# Rattus norvegicus [16] = test: Suppression of Y5 agonist bovine pancreatic peptide-induced food intake in Sprague-Dawley rat at 10 mg/kg, po treated 1 hr before peptide administration measured after 2 hrs; assay type: functional; summary of the method: as §1
SMILES,MED (Rattus norvegicus [1]),IC50 [7],further results
CS(=O)(=O)N1CC2(CCN(C(=O)Nc3ccc(-c4ccccn4)cc3)CC2)c2ccccc21,> 100 mg/kg,,Kp at 10 min [2]: 0.22; Cmax [3]: 0.6 µM; clearance [4]: 24.4 mL/min/kg; AUC [5]: 1.8 µM·h; Tmax [6]: 0.25 h
CS(=O)(=O)N1CC2(CCN(C(=O)Nc3nc4cc(Cl)ccc4o3)CC2)c2ccccc21,,5 nM,
CCS(=O)(=O)N1CC2(CCN(C(=O)Nc3cn(-c4cccc(OC)c4)cn3)CC2)c2ccccc21,10 mg/kg,2 nM,Kp at 10 min [2]: 0.11; bioavailability [8]: 50.1%
CCS(=O)(=O)N1CC2(CCN(C(=O)Nc3cn(-c4ccccc4OC)cn3)CC2)c2ccccc21,> 30 mg/kg,4.9 nM,
CS(=O)(=O)N1CC2(CCN(C(=O)Nc3ccc(-c4cscn4)cc3)CC2)c2ccccc21,,2.8 nM,
CS(=O)(=O)N1CC2(CCN(C(=O)Nc3ccc(Cl)nc3)CC2)c2ccccc21,,11 nM,
CS(=O)(=O)N1CC2(CCN(C(=O)Nc3nnc(-c4ccccc4)s3)CC2)c2ccccc21,,3.4 nM,
CS(=O)(=O)N1CC2(CCN(C(=O)Nc3ncc(-c4ccccc4)s3)CC2)c2ccccc21,,2.2 nM,
CS(=O)(=O)N1CC2(CCN(C(=O)Nc3ccc(-c4nccs4)cc3)CC2)c2ccccc21,,2.4 nM,
CS(=O)(=O)N1CC2(CCN(C(=O)Nc3ccc(C(=O)c4ccccc4)cc3)CC2)c2ccccc21,,0.68 nM,
CCS(=O)(=O)N1CC2(CCN(C(=O)Nc3cn(-c4cccc(F)c4)cn3)CC2)c2ccccc21,30 mg/kg,3 nM,Kp at 10 min [2]: 0.18; bioavailability [8]: 23%
CS(=O)(=O)N1CC2(CCN(C(=O)Nc3ccc(-n4nccn4)cc3)CC2)c2ccccc21,,41 nM,
CS(=O)(=O)N1CC2(CCN(C(=O)Nc3ccc(Oc4ccccc4)cc3)CC2)c2ccccc21,,2.6 nM,
CCS(=O)(=O)N1CC2(CCN(C(=O)Nc3cn(-c4ccccc4F)cn3)CC2)c2ccccc21,3 mg/kg,3.3 nM,Kp at 10 min [2]: 0.25; bioavailability [8]: 23%
CS(=O)(=O)N1CC2(CCN(C(=O)Nc3cn(-c4ccccc4)cn3)CC2)c2ccccc21,> 30 mg/kg,2.4 nM,Kp at 10 min [2]: 0.1; bioavailability [8]: 27%; clearance [4]: 3.9 mL/min/kg; logD [9]: 2.15; AUC [5]: 25.3 µM·h
CS(=O)(=O)N1CC2(CCN(C(=O)Nc3cnc4ccccc4c3)CC2)c2ccccc21,,5.4 nM,
CS(=O)(=O)N1CC2(CCN(C(=O)Nc3cc(-c4ccccc4)n[nH]3)CC2)c2ccccc21,> 30 mg/kg,1.4 nM,Kp at 10 min [2]: 0.02; bioavailability [8]: 13%; logD [9]: 3.08

SMILES,MED (Rattus norvegicus [1]),IC50 [7],further results
Cn1ccnc1-c1ccc(NC(=O)N2CCC3(CC2)CN(S(C)(=O)=O)c2ccccc23)cc1,,9 nM,
CS(=O)(=O)N1CC2(CCN(C(=O)Nc3cc(-c4ccccc4)no3)CC2)c2ccccc21,> 30 mg/kg,1.3 nM,Kp at 10 min [2]: 0.22; bioavailability [8]: 23%; logD [9]: 2.53
CS(=O)(=O)N1CC2(CCN(C(=O)Nc3ccc(-c4cccnc4)cc3)CC2)c2ccccc21,100 mg/kg,,Cmax [3]: 4.7 µM; clearance [4]: 13.3 mL/min/kg; AUC [5]: 12.7 µM·h; Tmax [6]: 1 h
CCS(=O)(=O)N1CC2(CCN(C(=O)Nc3cn(-c4ccc(F)cc4)cn3)CC2)c2ccccc21,> 30 mg/kg,4.1 nM,
CS(=O)(=O)N1CC2(CCN(C(=O)Nc3ccc(-n4cccn4)cc3)CC2)c2ccccc21,,3.2 nM,
CS(=O)(=O)N1CC2(CCN(C(=O)Nc3cccnc3)CC2)c2ccccc21,,> 1000 nM,
CS(=O)(=O)N1CC2(CCN(C(=O)Nc3cn(-c4cccc(F)c4)cn3)CC2)c2ccccc21,> 30 mg/kg,1.8 nM,
COc1cccc2sc(NC(=O)N3CCC4(CC3)CN(S(C)(=O)=O)c3ccccc34)nc12,,8.9 nM,
CS(=O)(=O)N1CC2(CCN(C(=O)Nc3ccc4ncccc4c3)CC2)c2ccccc21,> 30 mg/kg,2.5 nM,Kp at 10 min [2]: 0.03; bioavailability [8]: 24%; logD [9]: 2.74
CS(=O)(=O)N1CC2(CCN(C(=O)Nc3ccc(Cl)cn3)CC2)c2ccccc21,,7.1 nM,
CS(=O)(=O)N1CC2(CCN(C(=O)Nc3ccc(-c4ccncc4)cc3)CC2)c2ccccc21,10 mg/kg,,Cmax [3]: 5.5 µM; Activity (Mus musculus [10]): inactive; clearance [4]: 17.8 mL/min/kg; AUC [5]: 10.8 µM·h; Tmax [6]: 1 h
CCS(=O)(=O)N1CC2(CCN(C(=O)Nc3cn(-c4ccc(OC)cc4)cn3)CC2)c2ccccc21,,3.2 nM,
CC(=O)c1ccc(NC(=O)N2CCC3(CC2)CN(S(C)(=O)=O)c2ccccc23)cc1,,2.7 nM,
CS(=O)(=O)N1CC2(CCN(C(=O)Nc3ccc4ccccc4n3)CC2)c2ccccc21,,6.1 nM,
CS(=O)(=O)N1CC2(CCN(C(=O)Nc3ccc(-c4ccco4)cc3)CC2)c2ccccc21,,4.2 nM,
CS(=O)(=O)N1CC2(CCN(C(=O)Nc3cn(-c4ccccc4F)cn3)CC2)c2ccccc21,> 30 mg/kg,3.9 nM,
CCS(=O)(=O)N1CC2(CCN(C(=O)Nc3cn(-c4ccccc4)cn3)CC2)c2ccccc21,3 mg/kg,3.4 nM,Activity (Mus musculus [11]): inactive; Activity (Rattus norvegicus [1]): Dose-dependent effect; Kp at 10 min [2]: 0.22; bioavailability [8]: 37%; inhibition in vivo at 3 mg/kg (Rattus norvegicus [12]): 45%; Activity (Mus musculus [13]): Active; clearance [4]: 2.5 mL/min/kg; Activity (Mus musculus [14]): 8.8%; inhibition in vivo at 1 mg/kg (Rattus norvegicus [15]): 34%; AUC [5]: 58.9 µM·h; Drug uptake (Brain): 0.64 nmol/g; inhibition in vivo at 10 mg/kg (Rattus norvegicus [16]): 57%
